Measured values published in ChEMBL document CHEMBL1772950, “Solid phase synthesis and biological activity of tuftsin conjugates” (J Med Chem, 2011).
Active and inactive are the calls of the source. No cut-off for these calls is given here. Residues, ends and D or L forms follow the SMILES beside them. *: point of attachment. Acridin9yl(1-NO2,4-Me) = Cc1ccc([N+](=O)[O-])c2c(*)c3ccccc3nc12; X1 = O=C(c1ccc([N+](=O)[O-])c2c(=O)c3ccccc3[nH]c12)*; Acridone(4-CO) = O=C(c1cccc2c(=O)c3ccccc3[nH]c12)*; X2 = O=[N+]([O-])c1cccc2nc3ccccc3c(*)c12; Ahx = NCCCCCC(=O)O; GABA = NCCCC(=O)O; βAla = NCCC(=O)O

Columns and labels:
A549 [1] = experiment: Anticancer activity against human A549 cells assessed as cell viability by MTT assay; assay type: functional, cell-based
Outline: (§1)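 Cells kept in RPMI 1640 with 10% FBS, 2 mM L-glutamine, penicillin/streptomycin, 37 °C, 5% CO2. Exponentially growing cells exposed continuously to a range of concentrations (10 mM DMSO stocks) for three to four generation times. MTT added for 4 h at 37 °C; formazan read on plate reader. IC50 taken from survival–dose curves versus untreated controls. At least two independent experiments, each in duplicate.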

HL-60 [2] = experiment: Anticancer activity against human HL60 cells assessed as cell viability by MTT assay; assay type: functional, cell-based; outline: as §1
HL-60 [3] = experiment: Cell cycle arrest in human HL60 cells assessed as accumulation at G2 phase after 72 hrs by flow cytometry; assay type: functional, cell-based
A549 [4] = experiment: Cell cycle arrest in human A549 cells assessed as accumulation at M phase after 24 hrs by flow cytometry; assay type: functional, cell-based
A549 [5] = experiment: Cell cycle arrest in human A549 cells assessed as accumulation at G2 phase after 24 hrs by flow cytometry; assay type: functional, cell-based
A549 [6] = experiment: Cell cycle arrest in human A549 cells assessed as accumulation at G2 phase after 72 hrs by flow cytometry; assay type: functional, cell-based
HL-60 [7] = experiment: Cell cycle arrest in human HL60 cells assessed as accumulation at M phase after 24 hrs by flow cytometry; assay type: functional, cell-based
HL-60 [8] = experiment: Cell cycle arrest in human HL60 cells assessed as accumulation at G2 phase after 24 hrs by flow cytometry; assay type: functional, cell-based
A549 [9] = experiment: Cell cycle arrest in human A549 cells assessed as accumulation at M phase after 72 hrs by flow cytometry; assay type: functional, cell-based
A549 [10] = experiment: Cell cycle arrest in human A549 cells assessed as accumulation at S phase after 24 hrs by flow cytometry; assay type: functional, cell-based
HL-60 [11] = experiment: Cell cycle arrest in human HL60 cells assessed as accumulation at M phase after 72 hrs by flow cytometry; assay type: functional, cell-based
HL-60 [12] = experiment: Cell cycle arrest in human HL60 cells assessed as accumulation at early S phase after 72 hrs by flow cytometry; assay type: functional, cell-based
HL-60 [13] = experiment: Induction apoptosis in human HL60 cells assessed as change in nuclear morphology at 25 uM after 24 to 72 hrs by fluorescence microscopy; assay type: functional, cell-based
A549 [14] = experiment: Cell cycle arrest in human A549 cells assessed as accumulation at early S phase after 72 hrs by flow cytometry; assay type: functional, cell-based
HL-60 [15] = experiment: Cell cycle arrest in human HL60 cells assessed as accumulation at S phase after 24 hrs by flow cytometry; assay type: functional, cell-based
[16] = molecular target: DNA topoisomerase II alpha (Homo sapiens) (UniProt P11388); experiment: Inhibition of human topoisomerase II mediated DNA relaxation at 1 to 100 uM
[17] = molecular target: T1, DNA topoisomerase 1 (Homo sapiens) (UniProt P11387); experiment: Inhibition of human topoisomerase I mediated DNA relaxation at 1 to 100 uM
T1 sequence (whole entry): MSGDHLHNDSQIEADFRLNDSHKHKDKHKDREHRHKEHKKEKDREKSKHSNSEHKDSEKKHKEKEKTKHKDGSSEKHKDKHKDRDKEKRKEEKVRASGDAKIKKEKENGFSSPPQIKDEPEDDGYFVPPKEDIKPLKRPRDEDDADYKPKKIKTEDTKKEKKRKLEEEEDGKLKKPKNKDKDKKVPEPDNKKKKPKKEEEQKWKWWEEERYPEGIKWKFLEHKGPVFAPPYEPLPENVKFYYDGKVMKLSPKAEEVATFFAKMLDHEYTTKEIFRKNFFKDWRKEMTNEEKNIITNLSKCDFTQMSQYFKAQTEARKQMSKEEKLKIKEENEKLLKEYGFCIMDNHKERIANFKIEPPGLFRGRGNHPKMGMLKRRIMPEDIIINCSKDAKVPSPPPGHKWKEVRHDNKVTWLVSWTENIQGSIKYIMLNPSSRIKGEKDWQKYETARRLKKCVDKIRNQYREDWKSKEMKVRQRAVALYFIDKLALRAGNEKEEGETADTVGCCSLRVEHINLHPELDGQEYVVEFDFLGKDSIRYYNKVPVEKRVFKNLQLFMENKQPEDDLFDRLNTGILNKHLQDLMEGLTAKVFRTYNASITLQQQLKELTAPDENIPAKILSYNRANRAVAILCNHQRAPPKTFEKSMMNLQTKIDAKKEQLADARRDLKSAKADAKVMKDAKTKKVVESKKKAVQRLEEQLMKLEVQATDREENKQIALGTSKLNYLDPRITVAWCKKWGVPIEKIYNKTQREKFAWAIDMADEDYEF
Outline: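 Relaxation of 200 ng supercoiled pBR322 DNA by purified human topoisomerase I, in 10 mM Tris-HCl pH 7.5, 7.5 mM MgCl2, 60 mM KCl. Run 30 min at 37 °C, stopped with SDS/EDTA loading buffer. Products resolved on 1.2% agarose in TBE at 0.5 V/cm for 18 h, stained with ethidium bromide, imaged under UV.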

Sequence of DNA topoisomerase II alpha (Homo sapiens) (P11388 whole entry, looked up): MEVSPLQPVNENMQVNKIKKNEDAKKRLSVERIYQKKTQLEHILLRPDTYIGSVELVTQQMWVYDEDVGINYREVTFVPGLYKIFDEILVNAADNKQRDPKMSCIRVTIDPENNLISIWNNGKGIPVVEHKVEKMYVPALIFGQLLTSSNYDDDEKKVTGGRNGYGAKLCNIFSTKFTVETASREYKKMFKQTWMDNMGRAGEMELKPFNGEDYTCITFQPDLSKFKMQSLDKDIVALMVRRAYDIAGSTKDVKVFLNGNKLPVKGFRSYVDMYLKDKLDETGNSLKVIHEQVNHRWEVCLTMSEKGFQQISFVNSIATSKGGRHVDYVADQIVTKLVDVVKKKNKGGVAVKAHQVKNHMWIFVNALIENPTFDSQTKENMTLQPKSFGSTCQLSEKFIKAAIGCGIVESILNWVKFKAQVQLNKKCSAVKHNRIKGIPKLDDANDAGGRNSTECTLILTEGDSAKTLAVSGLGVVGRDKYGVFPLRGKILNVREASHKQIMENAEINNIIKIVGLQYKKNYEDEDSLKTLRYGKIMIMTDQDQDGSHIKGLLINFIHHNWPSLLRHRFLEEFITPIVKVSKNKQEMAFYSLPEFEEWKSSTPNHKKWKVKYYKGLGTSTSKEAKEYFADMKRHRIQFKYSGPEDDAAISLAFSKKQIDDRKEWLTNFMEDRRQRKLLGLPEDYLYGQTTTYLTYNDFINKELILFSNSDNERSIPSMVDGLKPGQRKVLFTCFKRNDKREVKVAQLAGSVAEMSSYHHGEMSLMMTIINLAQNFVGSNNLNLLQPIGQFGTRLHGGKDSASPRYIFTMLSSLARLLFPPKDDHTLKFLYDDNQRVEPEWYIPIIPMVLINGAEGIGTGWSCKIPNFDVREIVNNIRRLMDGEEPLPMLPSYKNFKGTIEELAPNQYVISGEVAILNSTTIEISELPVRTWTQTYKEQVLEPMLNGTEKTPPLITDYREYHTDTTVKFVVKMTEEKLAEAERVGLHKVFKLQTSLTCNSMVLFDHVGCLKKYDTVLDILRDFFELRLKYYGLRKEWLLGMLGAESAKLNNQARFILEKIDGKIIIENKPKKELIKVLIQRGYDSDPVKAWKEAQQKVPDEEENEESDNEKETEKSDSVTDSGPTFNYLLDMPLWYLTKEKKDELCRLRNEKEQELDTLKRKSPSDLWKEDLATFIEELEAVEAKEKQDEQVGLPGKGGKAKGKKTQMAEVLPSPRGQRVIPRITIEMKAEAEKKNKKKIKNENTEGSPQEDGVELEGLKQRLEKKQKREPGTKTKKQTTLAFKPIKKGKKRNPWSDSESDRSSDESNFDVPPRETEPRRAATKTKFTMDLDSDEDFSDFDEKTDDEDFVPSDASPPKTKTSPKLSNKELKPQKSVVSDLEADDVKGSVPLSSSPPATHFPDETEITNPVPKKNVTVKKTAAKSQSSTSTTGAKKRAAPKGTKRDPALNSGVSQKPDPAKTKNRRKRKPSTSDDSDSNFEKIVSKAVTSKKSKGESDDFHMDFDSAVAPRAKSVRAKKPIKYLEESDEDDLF

Row | SMILES | IC50 (A549 [1]) [µM] | IC50 (HL-60 [2]) [µM] | other results
1 | O=C(O)CCNc1c2ccccc2nc2cccc([N+](=O)[O-])c12 | 6 | 18.9 | 
2 | Cc1ccc([N+](=O)[O-])c2c(NCCCC(=O)N[C@H](C(=O)N[C@@H](CCCCNC(=O)CN)C(=O)N3CCC[C@H]3C(=O)N[C@@H](CCCNC(=N)N)C(=O)O)[C@@H](C)O)c3ccccc3nc12 ({Acridin9yl(1-NO2,4-Me)-GABA}-TK(Gly)PR-OH) | 3 | 17.2 | Activity (HL-60 [3]): Active; Activity (A549 [4]): Active; Activity (A549 [5]): Active; Activity (A549 [6]): Active; Activity (HL-60 [7]): Active; Activity (HL-60 [8]): Active; Activity (A549 [9]): Active; Activity (A549 [10]): Active; Activity (HL-60 [11]): Active; Activity (HL-60 [12]): Active; Activity (HL-60 [13]): inactive; Activity (A549 [14]): Active; Activity (HL-60 [15]): Active; inhibition [16]: inactive
3 | Cc1ccc([N+](=O)[O-])c2c(NCCCC(=O)O)c3ccccc3nc12 | 17.6 | 15.5 | Activity (HL-60 [3]): Active; Activity (A549 [4]): Active; Activity (A549 [5]): Active; Activity (A549 [6]): Active; Activity (HL-60 [7]): Active; Activity (HL-60 [8]): Active; Activity (A549 [9]): Active; Activity (A549 [10]): Active; Activity (HL-60 [11]): Active; Activity (HL-60 [12]): Active; Activity (HL-60 [13]): Active; Activity (A549 [14]): Active; Activity (HL-60 [15]): Active; inhibition [16]: inactive
4 | C[C@@H](O)[C@H](NC(=O)[C@H](CCCCN)NC(=O)[C@@H]1CCCN1C(=O)[C@H](CCCNC(=N)N)Nc1ccc(O)c2c1C(=O)c1ccccc1C2=O)C(=O)O | > 100 | > 100 | 
5 | O=C1CCC(=O)c2c1c(O)c1ccccc1c2O | 15.8 | 15.8 | inhibition [17]: Active
6 | Cc1ccc([N+](=O)[O-])c2c(NCCC(=O)N[C@H](C(=O)N[C@@H](CCCCNC(=O)CN)C(=O)N3CCC[C@H]3C(=O)N[C@@H](CCCNC(=N)N)C(=O)O)[C@@H](C)O)c3ccccc3nc12 ({Acridin9yl(1-NO2,4-Me)-βAla}-TK(Gly)PR-OH) | 76.5 | 55.5 | 
7 | Cc1ccc([N+](=O)[O-])c2c(NCCCCCC(=O)N[C@@H](CCCNC(=N)N)C(=O)N3CCC[C@H]3C(=O)N[C@@H](CCCCN)C(=O)N[C@H](C(=O)O)[C@@H](C)O)c3ccccc3nc12 ({Acridin9yl(1-NO2,4-Me)-Ahx}-RPKT-OH) | 25.6 | 22.1 | 
8 | Cc1ccc([N+](=O)[O-])c2c(NCCCCCC(=O)N[C@H](C(=O)N[C@@H](CCCCN)C(=O)N3CCC[C@H]3C(=O)N[C@@H](CCCNC(=N)N)C(=O)O)[C@@H](C)O)c3ccccc3nc12 ({Acridin9yl(1-NO2,4-Me)-Ahx}-TKPR-OH) | 15 | 13.2 | 
9 | Cc1ccc([N+](=O)[O-])c2c(NCCCCCC(=O)O)c3ccccc3nc12 | 18.7 | 17.5 | 
10 | C[C@@H](O)[C@H](Nc1ccc(O)c2c1C(=O)c1ccccc1C2=O)C(=O)N[C@@H](CCCCN)C(=O)N1CCC[C@H]1C(=O)N[C@@H](CCCNC(=N)N)C(=O)O | 14.2 | 32.4 | inhibition [17]: Active
11 | C[C@H](N)C(=O)NCCCC[C@H](NC(=O)[C@@H]1CCCN1C(=O)[C@H](CCCNC(=N)N)Nc1ccc(O)c2c1C(=O)c1ccccc1C2=O)C(=O)N[C@H](C(=O)O)[C@@H](C)O | > 100 | > 100 | 
12 | CC(C)[C@H](N)C(=O)NCCCC[C@H](NC(=O)[C@@H]1CCCN1C(=O)[C@H](CCCNC(=N)N)Nc1ccc(O)c2c1C(=O)c1ccccc1C2=O)C(=O)N[C@H](C(=O)O)[C@@H](C)O | 41.5 |  | 
13 | C[C@@H](O)[C@H](NC(=O)[C@H](CCCCNC(=O)CN)NC(=O)[C@@H]1CCCN1C(=O)[C@H](CCCNC(=N)N)NC(=O)CCNc1c2ccccc2nc2cccc([N+](=O)[O-])c12)C(=O)O ({X2-βAla}-RPK(Gly)T-OH) | 33.9 | 71.5 | 
14 | O=C(O)c1ccc([N+](=O)[O-])c2c(=O)c3ccccc3[nH]c12 | > 100 | > 100 | 

Now from value to molecule, other results behind:

Row | IC50 (A549 [1]) [µM] | IC50 (HL-60 [2]) [µM] | SMILES | other results
15 | > 100 | > 100 | CC[C@H](C)[C@H](N)C(=O)NCCCC[C@H](NC(=O)[C@@H]1CCCN1C(=O)[C@H](CCCNC(=N)N)NC(=O)c1cccc2c(=O)c3ccccc3[nH]c12)C(=O)N[C@H](C(=O)O)[C@@H](C)O ({Acridone(4-CO)}-RPK(Ile)T-OH) | 
16 | 8.7 | 11.3 | CC[C@H](C)[C@H](N)C(=O)NCCCC[C@H](NC(=O)[C@@H](NC(=O)CCCCCNc1c2ccccc2nc2c(C)ccc([N+](=O)[O-])c12)[C@@H](C)O)C(=O)N1CCC[C@H]1C(=O)N[C@@H](CCCNC(=N)N)C(=O)O ({Acridin9yl(1-NO2,4-Me)-Ahx}-TK(Ile)PR-OH) | 
17 | > 100 | > 100 | CC[C@H](C)[C@H](N)C(=O)NCCCC[C@H](NC(=O)[C@@H](NC(=O)c1ccc([N+](=O)[O-])c2c(=O)c3ccccc3[nH]c12)[C@@H](C)O)C(=O)N1CCC[C@H]1C(=O)N[C@@H](CCCNC(=N)N)C(=O)O (X1-TK(Ile)PR-OH) | 
18 | 47.3 | 23.2 | CC[C@H](C)[C@H](N)C(=O)NCCCC[C@H](NC(=O)[C@@H]1CCCN1C(=O)[C@H](CCCNC(=N)N)NC(=O)CCCCCNc1c2ccccc2nc2c(C)ccc([N+](=O)[O-])c12)C(=O)N[C@H](C(=O)O)[C@@H](C)O ({Acridin9yl(1-NO2,4-Me)-Ahx}-RPK(Ile)T-OH) | 
19 | > 100 | > 100 | C[C@@H](O)[C@H](NC(=O)[C@H](CCCCNC(=O)CN)NC(=O)[C@@H]1CCCN1C(=O)[C@H](CCCNC(=N)N)NC(=O)c1cccc2c(=O)c3ccccc3[nH]c12)C(=O)O ({Acridone(4-CO)}-RPK(Gly)T-OH) | 
20 | > 100 | > 100 | C[C@@H](O)[C@H](NC(=O)c1cccc2c(=O)c3ccccc3[nH]c12)C(=O)N[C@@H](CCCCNC(=O)CN)C(=O)N1CCC[C@H]1C(=O)N[C@@H](CCCNC(=N)N)C(=O)O ({Acridone(4-CO)}-TK(Gly)PR-OH) | 
21 | 38.9 | > 100 | CC[C@H](C)[C@H](N)C(=O)NCCCC[C@H](NC(=O)[C@@H]1CCCN1C(=O)[C@H](CCCNC(=N)N)NC(=O)c1ccc([N+](=O)[O-])c2c(=O)c3ccccc3[nH]c12)C(=O)N[C@H](C(=O)O)[C@@H](C)O (X1-RPK(Ile)T-OH) | 
